From ChEMBL document CHEMBL4513216, “Probing the Open Global Health Chemical Diversity Library for Multistage-Active Starting Points for Next-Generation Antimalarials” (ACS Infect Dis, 2020)

Assay: Toxicity liver stage against HepG2, at 10uM
Format: cell-based
Set-up: test concentration 10 uM, cell line HepG2-A16-CD81EGFP
Settings: human, HepG2-A16-CD81EGFP cells; read-out: INHIBITION
Summary of the method: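 Uninfected HepG2-A16-CD81EGFP cells, 3 × 10^3 per well, 1536-well, plated on prespotted compound at 10 μM final, parasite-free screening media added to match infected plates; puromycin 10 μM positive, DMSO 0.5% negative; run in parallel with 48 h PbLuc assay at 37 °C, 5% CO2; viability by CellTiter-Glo luminescence, normalized to controls.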

Row | Structure (SMILES) | cytotoxicity at 10 µM
1 | CC(=O)Nc1ccc2nc(-c3nccn3CC(C)(C)CO)ccc2c1 | 3.89%
2 | O=C(Cc1ccsc1)N1C[C@@H]2C[C@@H](c3nnc(C4CC4)o3)O[C@@H]2C1 | -142%
3 | CCS(=O)(=O)N1CCC2(CCCN(Cc3cc(OC)ccc3F)C2)C1 (stereo unspecified) | 14.4%
4 | CC(C)NC(=O)C1CN(C(=O)c2cccs2)CC12CCOCC2 (stereo unspecified) | -3.59%
5 | CN(Cc1ccccc1)CC(C)(C)NC(=O)c1cnccn1 | 6.95%
6 | O=S1(=O)NCC2(CCCN(Cc3cccnc3)C2)Oc2ncccc21 (stereo unspecified) | 6.28%
7 | Cc1ccc(Cl)c(C(C(=O)O)N(C)Cc2cnn(C)c2)c1 (stereo unspecified) | -11%
8 | COC(=O)C(C)(C)NC(=O)c1cc2sc(N(C)C)nc2s1 | -20.5%
9 | Cc1nc(C)n(CCNC(=O)C(C)n2ccnc2C(C)C)n1 (stereo unspecified) | -6.57%
10 | O=C(c1ccoc1)N(Cc1ccccn1)C1CC1 | -15%
11 | CCN(CC)C[C@H]1CN2CC[C@H]1C[C@@H]2CNC(=O)c1ccco1 | -2.49%
12 | CCN(C)CC(=O)N1CCCC(c2nnc(CN3CCOCC3)n2C)C1 (stereo unspecified) | -8.28%
13 | CCc1cn[nH]c1C1CCCN(C(=O)c2cc(C(C)C)on2)C1 (stereo unspecified) | -8.6%
14 | O=C(Cn1cnnn1)N1CCCCC1Cn1cccn1 (stereo unspecified) | -9.24%
15 | O=C(NC1CC2(CCN(CCO)CC2)c2ccccc21)c1ccno1 (stereo unspecified) | -12.2%
16 | Cn1ncnc1NS(=O)(=O)c1ccc(F)cc1Cl | 5.73%
17 | NCc1cnn(-c2ccccc2C(=O)NCc2ccccn2)c1 | -19.9%
18 | CCNc1cc2c(nn1)CCN(C(=O)CCc1c(C)noc1C)C2 | -2.47%
19 | O=C(Cn1cc(-c2ccccc2)ncc1=O)Nc1nnc[nH]1 | 20.3%
20 | Cn1c(CN2CCOC(CCc3ccncn3)C2)nc2ccccc21 (stereo unspecified) | -4.42%
21 | Cc1oc(C(=O)O)cc1S(=O)(=O)Nc1cc(Br)ccc1F | -3.46%
22 | COc1cc(C2SCC(=O)Nc3ccsc32)cc(OC)c1O (stereo unspecified) | 54.7%
23 | COc1cccc(N2CCN(C(=O)[C@H](O)C3CCCCC3)CC2=O)c1 | -14.1%

Row | Structure (SMILES) | cytotoxicity at 10 µM
24 | COc1ccccc1C1CNC(=O)c2nc(-c3c(C)n[nH]c3C)[nH]c2C1 (stereo unspecified) | -8%
25 | CCC1CN(CC(=O)NCCN2CCCC2)c2ccccc2S1 (stereo unspecified) | -13.1%
26 | CN1CCN(C(=O)CCc2ccccc2)Cc2cccnc21 | -1.04%
27 | Cc1[nH]ncc1CCCNC(=O)Nc1ccc(S(C)(=O)=O)nc1 | -3.71%
28 | Cc1c(NCc2ccc(C#N)cc2)cccc1S(=O)(=O)NC1CC1 | 20.9%
29 | CC(C)[C@H](NC(=O)Cn1nc2c(cc1=O)CCCC2)C(=O)O | 1.85%
30 | CCn1cc(CN2CCCN(C(=O)c3ccn(C)c(=O)c3)CC2)cn1 | -0.794%
31 | COCCn1cnc2c(F)cc(Br)cc2c1=O | -0.62%
32 | CC(C)(C)c1cc(CN2C[C@H]3CC[C@@H](C2)N(Cc2ccccn2)C3)n[nH]1 | 0.541%
33 | Cc1cc(C(=O)N2CCc3c(CN(C)C(C)C)n[nH]c3C2)[nH]n1 | -133%
34 | Cc1nc(CN(C)C2CCN(CCCOc3ccccc3)C2)no1 (stereo unspecified) | -9.26%
35 | COCc1ccccc1NC(=O)[C@@H]1CCCN1C(=O)c1ccco1 | -6.34%
36 | COCCNC(=O)NCc1ccc(OC(C)C)c(F)c1 | -8.48%
37 | Cc1ccc(S(N)(=O)=O)cc1C(=O)NC1CCN(C2CC2)CC1 | 13.3%
38 | Cc1cc(C(=O)N2CCn3cc(CN4CCOCC4)nc3C2)no1 | -75.7%
39 | CCOCCn1c(=O)[nH]c2cc(C(=O)N(C)Cc3cnn(C)c3)ccc21 | 2.81%
40 | Cc1nc(C)c(CN2CCOC(CN(C)c3cccnn3)C2)s1 (stereo unspecified) | -7.16%
41 | CC(Cn1ccnc1)NC(=O)NCCN1CCCCCC1=O (stereo unspecified) | -1.26%
42 | CCOC(=O)[C@H]1[C@@H](O)C(=O)N(C)C12CCN(C(=O)OC)CC2 | -0.817%
43 | CN(CCOc1cccc(CN)c1)C1CCOCC1 | -1.35%
44 | CN(C)CC1(O)CCCN(C(=O)Cn2ccc3ccccc32)CC1 (stereo unspecified) | -1.96%
45 | Clc1cnccc1N1CCCOCC1 | -0.625%
46 | COC(=O)C1CCN(C(=O)c2cccc(NS(C)(=O)=O)c2C)CC1 | -6.71%

Row | Structure (SMILES) | cytotoxicity at 10 µM
47 | Cn1nc(CN2CCCC2)c2c1CN(C(=O)c1cccnc1)CC2 | -146%
48 | CCNC(=O)C1CCCN(c2ccc3ccc(F)cc3n2)C1 (stereo unspecified) | -1.69%
49 | Cc1ccc(CC(=O)N2CCN(c3nccs3)CC2)s1 | -13%
50 | CC(C)CCc1nc(CN2CCOC(Cn3cncn3)C2)cs1 (stereo unspecified) | -6.06%
51 | CC(CN1CCOCC1)NC(=O)c1cc(Cl)c2c(c1)OCO2 (stereo unspecified) | -2.35%
52 | CC(C)CNC(=O)[C@H]1C[C@H]2CN(C(=O)NCCc3ccccc3)C[C@@H]1O2 | 1.22%
53 | CN(C)C1CCN(C(=O)Cc2csc(-c3ncccn3)n2)CC1 | -0.279%
54 | CC(=O)N1CCN(CCNS(=O)(=O)c2cc(F)ccc2C)CC1 | 5.42%
55 | CC(NC(=O)CCCOc1ccc(F)cc1)c1nnc2n1CCC2 (stereo unspecified) | -16.1%
56 | CN(Cc1cccc(F)c1)C(=O)CS(=O)(=O)Cc1c(Cl)cccc1Cl | -2.81%
57 | CCc1nnc2n1CCN(Cc1cccc3c1OCCO3)C2 | -7.42%
58 | Cn1nccc1-c1nnn2c1COCC(CNC1CCOCC1)C2 (stereo unspecified) | -103%
59 | O=C(Cc1csc(-c2nnc[nH]2)n1)N1CCCC1Cn1cccn1 (stereo unspecified) | -2.48%
60 | CSCc1nc(C(C)(C)NC(=O)OC(C)(C)C)no1 | -8.44%
61 | Cc1cccc(CN2CCOC3(COCCN(CCN(C)C)C3)C2)n1 (stereo unspecified) | -113%
62 | Cc1ccc(C(=O)N2C[C@@H](C(=O)O)[C@H](c3ccncc3)C2)cc1F | -11.2%
63 | COc1ccc2c(C(=O)N(C)C)cc(-c3cnc(N)nc3)nc2c1 | -3.3%
64 | OC1(CN2CCCC2)CCCN(Cc2cnc(-c3ccccc3)nc2)C1 (stereo unspecified) | -11.9%
65 | CC(NCc1cccc(Cl)c1)c1ccc(OCC(=O)NC2CC2)cc1 (stereo unspecified) | -12.2%
66 | Cc1ccccc1SCC(=O)Nn1cnnc1 | -43.1%
67 | Cc1cc(C2CCCN2C(=O)COc2ccc(CC#N)cc2)on1 (stereo unspecified) | -49.6%
68 | COCCN1CCCC(c2nc(C)n3c(C)c(C)sc23)C1 (stereo unspecified) | -21.5%
69 | CC(=O)N1CCCN(C(C(=O)O)c2cccc(C)c2C)CC1 (stereo unspecified) | -2.75%

Row | Structure (SMILES) | cytotoxicity at 10 µM
70 | O=C(c1ccco1)N1CCc2ncnc(Oc3cccnc3)c2CC1 | -2.86%
71 | O=C(Cc1ccco1)N1CCC2(CCOCC2COCC2CC2)CC1 (stereo unspecified) | 4.65%
72 | Cn1cccc1C(=O)N1CCCC(Cn2cc(CO)nn2)C1 (stereo unspecified) | 1.85%
73 | CCN1CCOC(CNCc2cnc(C(C)(C)C)s2)C1 (stereo unspecified) | -2.24%
74 | O=C(NCc1ccnc(OCC2CC2)c1)C1Cc2ccccc2O1 (stereo unspecified) | -0.483%
75 | CC(C)COc1cncc(NC(CO)c2ccco2)n1 (stereo unspecified) | -5.08%
76 | N#Cc1ccc(N2CCN(c3cnccn3)CC2)c(C(F)(F)F)c1 | 46.6%
77 | CC(C)(C#N)c1ccccc1CN(CCO)Cc1ccsc1 | 20%
78 | CN(CCC#N)C(=O)C(C)(C)Oc1ccc(C(N)=O)cc1 | 0.676%
79 | Cc1ccc(OCCN(C)C2CCOC2=O)cc1 (stereo unspecified) | -146%
80 | CC(C)n1nc(CN2CCCC2)c2c1CN(CC1CC1)CC2 | 2.53%
81 | O=C(CSC1CCc2ccccc2NC1=O)NCCO (stereo unspecified) | 5.52%
82 | CCc1noc(CN(CC)Cc2cc3ccc(C)cc3[nH]c2=O)n1 | 0.417%
83 | CCCc1ccc(CN2CCC3(CCC(=O)N(CCO)C3)CC2)o1 | -6.29%
84 | CCc1nc(C)c([C@H]2CN(C)C[C@@H]2C(=O)Nc2ccc3[nH]ncc3c2)[nH]1 | -1.67%
85 | CC(=O)N1CCC(C(=O)N2CCCC(Cc3cccc(C)n3)C2)CC1 (stereo unspecified) | -18.6%
86 | COc1ccc(CNc2nc(N3CCOCC3)ns2)cc1 | -4.77%
87 | CN1Cc2c(C(=O)NC3CCCCC3)ncn2-c2ccccc2S1(=O)=O | -153%
88 | CC(C)c1nn(C)c(N(C)C)c1CNCC(O)COc1ccccc1 (stereo unspecified) | 0.142%
89 | CCN(C(=O)COC)C(c1ccc(Cl)cc1)c1ccccn1 (stereo unspecified) | -9.7%
90 | O=C(COC(=O)Cc1cccs1)NCc1cccc(NC(=O)C2CC2)c1 | -8.08%
91 | CC(NC(=O)COc1nc(C(C)(C)C)no1)c1ccco1 (stereo unspecified) | -5.41%
92 | Cc1ccc(N2CCC3(CCN(C(=O)c4ccoc4)CC3)CC2)nn1 | -0.355%

Row | Structure (SMILES) | cytotoxicity at 10 µM
93 | COc1cc(CNC(C)Cn2cccn2)cc2c1OCCO2 (stereo unspecified) | 1.67%
94 | CC(=O)NCCCn1ncc2c(C)cccc21 | 9.68%
95 | CC(C)n1cc(CN2CCCN(C(=O)C3CCCN3C)CC2)cn1 (stereo unspecified) | -10%
96 | COc1coc(C(=O)Nc2nc(-c3ccncc3)cs2)cc1=O | -7.97%
97 | CC(C)COc1ccc(C2SCC(=O)Nc3c2c(=O)[nH]n3C(C)C)cc1 (stereo unspecified) | 8.74%
98 | CC(NC(=O)Cc1cc2c(cc1Cl)OCCO2)c1ccncn1 (stereo unspecified) | -6.29%
99 | CNC(=O)[C@H]1C[C@@H]2CN(S(=O)(=O)c3ccc(OC)cc3)C[C@@H]2N1C | -3.9%
100 | Cc1noc(-c2cccnc2N2CCOC(C)(c3cnn(C)c3)C2)n1 (stereo unspecified) | 4.08%
101 | O=C(NC1CCCN(c2ccccc2Cl)C1)c1c[nH]nn1 (stereo unspecified) | -1.58%
102 | O=C1CC2(CCN(CC3CC3)CC2)CN1Cc1cc(F)cc(F)c1 | 2.34%
103 | O=C(c1cc2cc(I)ccc2[nH]1)N1CCC(Nc2cccnn2)CC1 | -8.12%
104 | CC1(C)[C@@H]2CC=C(CN3CCCn4nc(CNS(C)(=O)=O)cc4C3)[C@H]1C2 | -46%
105 | Cc1cc(NC(=O)CN2CCCC2c2noc(C3CC3)n2)on1 (stereo unspecified) | 3.46%
106 | O=C(Nc1ccccc1OC1CCOC1)c1ccon1 (stereo unspecified) | -0.238%
107 | O=C(CC1CCc2ccccc21)NC1(C(=O)O)CCCC1 (stereo unspecified) | -11.9%
108 | Cc1cnn(CC2CN(Cc3nc4ccccc4n3C)CCO2)c1 (stereo unspecified) | 0.338%
109 | CC(C)CCn1[nH]c(CNc2ccc(Cl)cc2)nc1=O | 1.33%
110 | CC(C)[C@H](NC(=O)N1CCN(c2ccc(Cl)cc2)CC1)C(=O)NC1CC1 | -7.39%
111 | CCC(=O)N1CCC(c2nc(C)c3c(n2)N(C)CCC3)CC1 | 4.26%
